Tests used:
[1] = target: Voltage-gated inwardly rectifying potassium channel KCNH2 (Homo sapiens, UniProt Q12809); experiment: Inhibition of human recombinant ERG channel expressed in HEK293 cells
[2] = target: 5-hydroxytryptamine receptor 2A (Homo sapiens, UniProt P28223); experiment: Displacement of [3H]ketanserin from human recombinant 5HT2A expressed in CHOK1 cells; assay type: cell-based, CHO-K1
How it was run: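 Human recombinant 5-HT2A membranes from CHO-K1 cells were incubated with 1 nM [3H]ketanserin, with mianserin defining nonspecific binding. Incubation was 60 min at 27 °C in 50 mM Tris-HCl pH 7.4 with 4 mM CaCl2 and 0.1% ascorbic acid. Filtered on glass fibre presoaked in 0.5% PEI, washed, and counted. IC50 by nonlinear regression from 7–8 concentrations in duplicate.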

[3] = target: T1, 5-hydroxytryptamine receptor 2C (Homo sapiens, UniProt P28335); experiment: Displacement of [3H]mesulergine from human recombinant 5HT2C expressed in CHOK1 cells; assay type: cell-based, CHO-K1
T1 sequence (P28335 whole entry): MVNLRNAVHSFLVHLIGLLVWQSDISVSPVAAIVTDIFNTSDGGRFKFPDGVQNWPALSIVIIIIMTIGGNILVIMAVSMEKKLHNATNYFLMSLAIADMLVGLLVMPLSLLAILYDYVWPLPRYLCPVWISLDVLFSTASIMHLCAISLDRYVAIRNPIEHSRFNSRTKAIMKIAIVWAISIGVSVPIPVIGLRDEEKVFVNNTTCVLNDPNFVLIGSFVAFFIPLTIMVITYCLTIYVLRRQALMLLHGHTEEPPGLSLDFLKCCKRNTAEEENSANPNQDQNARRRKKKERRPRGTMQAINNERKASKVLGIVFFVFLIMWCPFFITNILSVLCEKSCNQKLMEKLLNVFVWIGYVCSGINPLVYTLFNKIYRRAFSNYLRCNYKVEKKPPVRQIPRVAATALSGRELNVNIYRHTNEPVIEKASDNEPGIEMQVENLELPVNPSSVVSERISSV
How it was run: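 Frozen CHO-K1 membranes with human recombinant 5-HT2C were incubated with 1.3 nM [3H]mesulergine in 50 mM Tris-HCl pH 7.4 with 0.1% ascorbic acid and 4 mM CaCl2 for 60 min at 27 °C. Nonspecific binding was set with 100 mianserin. Stopped by rapid filtration on glass fibre presoaked in 0.5% PEI.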

[4] = target: Sodium-dependent serotonin transporter (Homo sapiens, UniProt P31645); experiment: Displacement of [3H]imipramine from human SERT expressed in HEK293 cells; assay type: cell-based
How it was run: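 Membranes from 293 cells expressing SERT were incubated with 2 nM [3H]imipramine in 50 mM Tris-HCl pH 7.4 with 120 mM NaCl and 5 mM KCl for 30 min at 27 °C. Filtered through glass fibre presoaked in 0.5% PEI, then washed with ice-cold 50 mM Tris-HCl pH 7.4 containing 0.9% NaCl.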

Mus musculus = experiment: Locomotor activity in mouse assessed as distance traveled by animal in horizontal locomotion at 25 mg/kg, po after 60 mins measured for 30 mins by spontaneous locomotor activity; assay type: functional
How it was run: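 Mice were dosed orally at 25 mg/kg and acclimated to the chamber for 10 min. Horizontal distance travelled (cm) was then recorded over 30 min by automated video tracking. Testing ran between 09:00 and 17:00 h. Mean ± SEM of 6–7 mice.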

Voltage-gated inwardly rectifying potassium channel KCNH2, sequence (Q12809 whole entry): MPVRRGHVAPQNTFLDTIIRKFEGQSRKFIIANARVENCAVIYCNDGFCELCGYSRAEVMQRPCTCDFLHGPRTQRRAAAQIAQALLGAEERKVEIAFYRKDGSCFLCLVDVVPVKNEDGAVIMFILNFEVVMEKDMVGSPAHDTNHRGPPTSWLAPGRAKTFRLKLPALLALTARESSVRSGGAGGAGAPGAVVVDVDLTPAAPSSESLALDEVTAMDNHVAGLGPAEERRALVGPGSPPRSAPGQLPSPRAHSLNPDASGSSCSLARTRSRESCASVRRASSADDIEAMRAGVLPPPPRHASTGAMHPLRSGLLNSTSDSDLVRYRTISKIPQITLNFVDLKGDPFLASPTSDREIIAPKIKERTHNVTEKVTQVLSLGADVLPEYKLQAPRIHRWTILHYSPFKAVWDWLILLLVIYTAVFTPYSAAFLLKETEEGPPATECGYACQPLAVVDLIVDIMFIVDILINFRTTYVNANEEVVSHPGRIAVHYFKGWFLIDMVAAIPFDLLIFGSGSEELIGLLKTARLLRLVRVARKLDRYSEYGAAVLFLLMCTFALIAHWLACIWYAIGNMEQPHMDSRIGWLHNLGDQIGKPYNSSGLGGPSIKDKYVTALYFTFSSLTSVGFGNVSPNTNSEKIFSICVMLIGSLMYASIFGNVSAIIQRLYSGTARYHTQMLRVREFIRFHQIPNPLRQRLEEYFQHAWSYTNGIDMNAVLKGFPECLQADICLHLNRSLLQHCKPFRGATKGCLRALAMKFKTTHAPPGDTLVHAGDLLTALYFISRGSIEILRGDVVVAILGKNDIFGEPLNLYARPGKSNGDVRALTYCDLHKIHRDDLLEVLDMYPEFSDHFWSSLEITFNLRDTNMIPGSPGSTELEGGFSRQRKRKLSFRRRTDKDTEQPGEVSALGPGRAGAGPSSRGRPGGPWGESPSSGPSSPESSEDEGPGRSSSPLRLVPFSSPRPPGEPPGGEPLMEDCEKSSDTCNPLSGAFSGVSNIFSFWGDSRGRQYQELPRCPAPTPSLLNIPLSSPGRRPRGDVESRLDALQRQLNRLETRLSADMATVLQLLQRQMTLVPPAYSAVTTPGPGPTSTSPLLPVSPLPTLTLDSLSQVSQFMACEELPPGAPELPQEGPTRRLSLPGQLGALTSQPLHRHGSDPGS
Sodium-dependent serotonin transporter, sequence (P31645 whole entry): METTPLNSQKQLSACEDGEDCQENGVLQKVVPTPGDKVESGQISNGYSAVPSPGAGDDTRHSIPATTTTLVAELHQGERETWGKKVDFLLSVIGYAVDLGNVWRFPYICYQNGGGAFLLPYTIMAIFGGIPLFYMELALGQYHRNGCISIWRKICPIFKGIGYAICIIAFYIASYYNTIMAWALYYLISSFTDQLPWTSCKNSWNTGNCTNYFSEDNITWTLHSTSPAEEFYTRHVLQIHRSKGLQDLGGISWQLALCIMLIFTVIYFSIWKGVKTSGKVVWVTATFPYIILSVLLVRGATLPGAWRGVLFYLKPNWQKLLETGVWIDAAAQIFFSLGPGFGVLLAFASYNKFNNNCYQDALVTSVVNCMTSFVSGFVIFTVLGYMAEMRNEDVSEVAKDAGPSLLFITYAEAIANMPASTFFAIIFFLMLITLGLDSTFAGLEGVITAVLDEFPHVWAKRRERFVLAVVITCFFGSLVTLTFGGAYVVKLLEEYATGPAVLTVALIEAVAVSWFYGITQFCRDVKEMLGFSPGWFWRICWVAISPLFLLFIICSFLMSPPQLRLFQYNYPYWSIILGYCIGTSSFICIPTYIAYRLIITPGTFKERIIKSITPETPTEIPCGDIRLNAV
5-hydroxytryptamine receptor 2A, sequence (P28223 whole entry): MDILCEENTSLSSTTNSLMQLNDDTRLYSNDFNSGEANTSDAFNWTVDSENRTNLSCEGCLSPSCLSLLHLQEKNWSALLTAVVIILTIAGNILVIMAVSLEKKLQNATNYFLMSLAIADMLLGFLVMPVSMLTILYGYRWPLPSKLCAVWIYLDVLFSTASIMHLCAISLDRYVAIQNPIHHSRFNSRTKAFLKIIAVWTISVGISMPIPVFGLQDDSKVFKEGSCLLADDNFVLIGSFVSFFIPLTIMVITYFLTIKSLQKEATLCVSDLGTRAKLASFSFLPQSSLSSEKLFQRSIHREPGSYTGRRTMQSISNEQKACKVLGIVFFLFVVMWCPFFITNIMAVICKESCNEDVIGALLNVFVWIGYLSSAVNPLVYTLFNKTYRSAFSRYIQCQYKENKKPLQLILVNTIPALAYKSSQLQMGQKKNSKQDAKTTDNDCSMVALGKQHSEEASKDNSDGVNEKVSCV

With Cc1[nH]c(-c2ccccc2)cc1C(=O)NCCCN1CCN(c2cccc(Cl)c2Cl)CC1 the IC50 [1] was 100 nM.

CCCn1c(-c2ccccc2)cc(C(=O)NCCCN2CCN(c3cccc(Cl)c3Cl)CC2)c1C showed an IC50 [1] of 540 nM.

For Cc1c(C(=O)NCCCN2CCN(c3cccc(Cl)c3Cl)CC2)cc(-c2cccnc2)n1C, the IC50 [2] was 209 nM, the IC50 [3] was 92 nM and the IC50 [4] was 7 nM. The IC50 [1] was 6800 nM.

Molecule Cc1c(Cl)cccc1N1CCN(CCNC(=O)c2cc(-c3ccccc3)n(C)c2C)CC1 has an IC50 [3] of 233 nM, an IC50 [4] of 64 nM and an Activity (Mus musculus) of 7100 cm.

In the case of Cc1c(Cl)cccc1N1CCN(CCNC(=O)c2cc(C(C)(C)C)n(C)c2C)CC1, the IC50 [2] is reported as 54 nM, the IC50 [3] is reported as 210 nM and the IC50 [4] is reported as 315 nM. For the same molecule, the Activity (Mus musculus) was 6217 cm.

Cc1c(C(=O)NCCCN2CCN(c3ccccc3Br)CC2)cc(-c2ccccc2)n1C was tested, and the IC50 [2] was 221 nM, the IC50 [3] was 633 nM and the IC50 [4] was 225 nM.

Cc1c(C(=O)NCCCN2CCN(c3cccc4cccnc34)CC2)cc(-c2ccccc2)n1C gave an IC50 [2] of 352 nM, an IC50 [3] of 233 nM and an IC50 [4] of 22 nM.

Cc1ccc2cccc(N3CCN(CCCNC(=O)c4cc(-c5ccccc5)n(C)c4C)CC3)c2n1 showed an IC50 [2] of 832 nM, an IC50 [3] of 653 nM and an IC50 [4] of 300 nM.

Work on CCCn1c(-c2ccccc2)cc(C(=O)NCCCN2CCN(c3ccc(Cl)c(Cl)c3)CC2)c1C yielded an IC50 [2] of 54 nM, an IC50 [3] of 324 nM and an IC50 [4] of 284 nM.

With CCCn1c(-c2ccccc2)cc(C(=O)NCCCN2CCN(c3cccc(Br)c3)CC2)c1C the IC50 [2] was 221 nM, the IC50 [3] was 633 nM and the IC50 [4] was 225 nM.

Molecule CCCn1c(-c2ccccc2)cc(C(=O)NCCCN2CCN(c3cccc(OC)c3)CC2)c1C has an IC50 [2] of 153 nM, an IC50 [3] of 452 nM and an IC50 [4] of 322 nM.

Molecule CCCn1c(-c2ccccc2)cc(C(=O)NCCCN2CCN(c3cc(F)ccc3F)CC2)c1C has an IC50 [2] of 135 nM, an IC50 [3] of 1010 nM and an IC50 [4] of 854 nM.

CCCn1c(-c2ccccc2)cc(C(=O)NCCCN2CCN(c3cccc(C(F)(F)F)c3)CC2)c1C gave an IC50 [2] of 410 nM, an IC50 [3] of 619 nM and an IC50 [4] of 381 nM.

CCCn1c(-c2ccccc2)cc(C(=O)NCCCN2CCN(c3cccc4cccnc34)CC2)c1C gave an IC50 [2] of 210 nM, an IC50 [3] of 420 nM and an IC50 [4] of 82 nM.

In the case of CCCn1c(-c2ccccc2)cc(C(=O)N(C)CCCN2CCN(c3cccc(C)c3C)CC2)c1C, the IC50 [2] is reported as 17 nM, the IC50 [3] is reported as 12 nM and the IC50 [4] is reported as 163 nM. The IC50 [1] was 700 nM.

Cc1c(C(=O)N(C)CCCN2CCN(c3cccc(Cl)c3Cl)CC2)cc(-c2ccccc2)n1C showed an IC50 [3] of 35 nM and an IC50 [1] of 500 nM.

Work on CCCn1c(-c2ccccc2)cc(C(=O)N(C)CCCN2CCN(c3cccc(Cl)c3Cl)CC2)c1C yielded an IC50 [3] of 21 nM.

Cc1c(C(=O)NCCN2CCN(c3cccc(Cl)c3Cl)CC2)c(C)n(C)c1-c1ccccc1 was tested, and the IC50 [2] was 33 nM, the IC50 [3] was 16 nM and the IC50 [4] was 78 nM.

CCn1c(-c2ccc(Cl)cc2)cc(C(=O)NCCCN2CCN(c3cccc(Cl)c3Cl)CC2)c1C gave an IC50 [2] of 153 nM, an IC50 [3] of 22 nM and an IC50 [4] of 629 nM.

Cc1cccc(N2CCN(CCNC(=O)c3cc(C(C)(C)C)n(C)c3C)CC2)c1C was tested, and the IC50 [2] was 36 nM, the IC50 [3] was 2230 nM and the IC50 [4] was 908 nM. For the same molecule, the IC50 [1] was 11800 nM.

With Cc1cccc(N2CCN(CCCNC(=O)c3cc(C(C)(C)C)n(C)c3C)CC2)c1C the IC50 [2] was 386 nM, the IC50 [3] was 1140 nM and the IC50 [4] was 252 nM.

Cc1c(C(=O)NCCN2CCN(c3cccc(Cl)c3Cl)CC2)cc(C(C)(C)C)n1C was tested, and the IC50 [2] was 50 nM, the IC50 [3] was 109 nM and the IC50 [4] was 45 nM.

CCCn1c(-c2ccccn2)cc(C(=O)NCCCN2CCN(c3cccc(Cl)c3Cl)CC2)c1C showed an IC50 [1] of 1000 nM.

With Cc1c(C(=O)NCCCN2CCN(c3ccncc3)CC2)cc(-c2ccccc2)n1C the IC50 [2] was 4560 nM, the IC50 [3] was 5260 nM and the IC50 [4] was over 10000 nM.

Cc1[nH]c(-c2ccccn2)cc1C(=O)NCCCN1CCN(c2cccc(Cl)c2Cl)CC1 showed an IC50 [3] of 221 nM.
